Screening results deposited in PubChem by The Scripps Research Institute Molecular Screening Center.
This is a sample that favours compounds with a hit; in the whole collection about 2.7% have one here.
PAFAH1B2 FP inh: blocks human PAF acetylhydrolase 1b catalytic subunit 2 | inhibition, % at 3.39 µM | P68402 | hit rate 1.2% among 340,000 | recombinant PAFAH1B2, FP-rhodamine activity probe, fluorescence polarization;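 active = inhibition above the mean of all tested compounds plus 3 SD, cut at about 24% in these data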;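 note: 0% = enzyme with DMSO and 100% = wells lacking PAFAH1B2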
Target sequence (P68402 whole entry, looked up): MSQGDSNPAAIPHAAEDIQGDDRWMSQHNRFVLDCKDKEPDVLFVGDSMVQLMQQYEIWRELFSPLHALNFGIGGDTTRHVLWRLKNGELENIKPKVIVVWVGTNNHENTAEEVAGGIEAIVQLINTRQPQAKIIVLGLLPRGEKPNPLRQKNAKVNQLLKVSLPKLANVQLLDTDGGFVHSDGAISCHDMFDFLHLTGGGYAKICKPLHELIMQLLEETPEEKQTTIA
PAFAH2 FP inh: PAFAH2 (human) inhibition | Q99487 | recombinant PAFAH2, FP-rhodamine activity probe, fluorescence polarization | inhibition, % at 3.39 µM | hit rate 0.99% among 340,000;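 active = inhibition above the mean over all tested compounds plus 3 SD, cut at about 30% in these data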;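 note: inhibitors block probe labeling of enzyme so polarization drops; 0% = enzyme with DMSO and 100% = wells lacking PAFAH2 protein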
PAFAH1B3 FP inh: inhibitors of human PAFAH1B3 | recombinant PAFAH1B3, FP-rhodamine probe, fluorescence polarization | inhibition, % at 3.39 µM | hit rate 0.28% among 340,000;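 active = inhibition above the screen-wide average of all tested compounds plus 3 SD, cut at about 25% in these data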;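 note: 0% = enzyme with DMSO only and 100% = wells lacking PAFAH1B3 protein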
Target sequence (Q15102 whole entry, looked up): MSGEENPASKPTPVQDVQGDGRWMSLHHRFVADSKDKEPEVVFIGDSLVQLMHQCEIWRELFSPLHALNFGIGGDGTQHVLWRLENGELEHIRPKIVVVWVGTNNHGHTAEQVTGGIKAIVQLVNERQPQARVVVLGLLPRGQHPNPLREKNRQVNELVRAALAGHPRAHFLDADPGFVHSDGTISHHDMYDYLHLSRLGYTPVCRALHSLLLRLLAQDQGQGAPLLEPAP
ASAP1 inh: inhibitors of human ASAP1 ArfGAP activity. Q9ULH1. ASAP1-stimulated ARF1 GTP hydrolysis, GDP FP detection. inhibition, % at 16.5 µM. hit rate 0.19% among 360,000. AID 624377; in the data active = inhibition above about 25%;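 note: 0% = vehicle with enzyme and substrate and 100% = no enzyme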
pPAFAH inh: inhibitors of human plasma PAF acetylhydrolase (pPAFAH) | Q13093 | recombinant pPAFAH, FP-rhodamine probe fluorescence polarization | inhibition, % at 3.39 µM | hit rate 1.5% among 330,000 | AID 463082;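 active = inhibition above the mean inhibition across the screen plus 3 SD, cut at about 25% in these data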;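 note: inhibitors block binding of the rhodamine activity-based probe so polarization drops; 0% = enzyme with DMSO and 100% = wells lacking pPAFAH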
ARFGAP1 inhibitor: inhibitors of rat ARFGAP1; Q62848; Arfgap1-stimulated ARF1 GTP hydrolysis, GDP FP detection; inhibition, % at 16.5 µM; hit rate 0.26% among 360,000; AID 651572;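 active = inhibition above a per-plate limit, mean inhibition of low control wells plus 3 SD, cut at about 25% in these data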;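 note: 0% = DMSO wells with enzyme and 100% = wells lacking Arfgap1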
Target sequence (Q62848 1-136 limits assumed): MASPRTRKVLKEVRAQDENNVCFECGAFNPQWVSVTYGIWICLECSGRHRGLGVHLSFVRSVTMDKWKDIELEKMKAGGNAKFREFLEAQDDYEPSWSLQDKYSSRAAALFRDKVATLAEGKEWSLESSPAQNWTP
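material = rat Arfgap1 catalytic domain, aa 1-136 | also added = human ARF1(Δ1-17)-GTP substrate | compound dosing = one concentration, 16.5 µM, DMSO 1.26% | times = GTP hydrolysis reaction 2 h at 25 °C | measured by = FP, GDP Alexa 633 tracer displaced from anti-GDP antibody, 620/688 nm | evaluation = percent inhibition of Arfgap1-stimulated GTP hydrolysis | replication = single well per compound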
* hit, by the source's call; · = not tested or not shown.

SMILES	PAFAH1B2 FP inh	PAFAH2 FP inh	PAFAH1B3 FP inh	ASAP1 inh	pPAFAH inh	ARFGAP1 inhibitor
O=C(O)c1ccc(-c2ccc(/C=c3/sc4nc5ccccc5n4c3=O)o2)cc1Cl	15	23	26*	9	27*	-12
Cc1ccc(NS(=O)(=O)c2ccc3c(c2)NC(=O)CCS3)c(C)c1	13	9	8	-3	30*	-1
Cc1c(/C=N\NC(=O)C2COc3ccc(C(C)(C)C)cc3O2)c2ccccc2n1C (stereo not given)	-1	-11	6	19	27*	-2
COc1ccccc1CCn1cnc(-c2ccc(Br)cc2)c1CC(C)C	·	·	·	-11	·	12
O=C(COC(=O)CCC1CCCCC1)Nc1ccc(OC(F)F)cc1	3	11	-5	17	26*	11
COC(=O)[C@]12C[C@H](CC(=O)N3CCCC3)C(=O)N(Cc3ccccc3)C1=C[C@H](C(C)C)O[C@@H]2C1CC1	·	·	·	-3	·	3
O=C(O)c1ccc(N/N=C/c2ccc(OC(=O)c3ccccc3Cl)cc2)cc1	-1	16	10	-2	27*	-5
COc1cc(C(=O)Nc2cc3c(cc2N2CCCCC2)n(C)c(=O)n3C)cc(OC)c1OC	1	-1	8	5	7	-5
C[C@@H]1CN([C@@H](C)CO)C(=O)CCCn2cc(nn2)CO[C@H]1CN(C)C(=O)Nc1ccc(C(F)(F)F)cc1	·	·	·	-4	·	-10
COc1cccc(CN(C)C(=O)c2cc(S(=O)(=O)NC3CCCCC3)ccc2C)c1	7	10	-1	-14	34*	-10
Cc1cc(C)c2nc3sc(=Cc4ccc(-c5ccccc5C(=O)O)o4)c(=O)n3c2c1	·	·	·	-3	·	2
CCOc1ccc(N(CC(=O)NC2CCCC2)C(=O)CSc2nnc(COc3ccccc3)o2)cc1	1	-2	4	0	9	-8
CC(=O)Oc1cccc(N2C(=O)c3ccc(C(=O)O)cc3C2=O)c1	2	5	7	-19	4	6
COc1cccc(C(=O)CN2CCN(S(=O)(=O)c3ccc(Br)cc3)CC2)c1	29*	-2	-1	·	5	·
COc1ccc(S(=O)(=O)N(C)C[C@H]2OCc3cn(nn3)CCCC(=O)N([C@@H](C)CO)C[C@@H]2C)cc1	·	·	·	-6	·	5
C[C@H](CO)N1C[C@H](C)[C@@H](CN(C)S(=O)(=O)c2cccs2)Oc2ccc(NC(=O)Nc3ccc(C(F)(F)F)cc3)cc2C1=O	-40	-96	-82	13	-29	1
COc1ccccc1/C=C/C=N/NC(=O)c1cc(-c2ccco2)[nH]n1	·	·	·	16	30*	13
CCc1ccc(C(=O)C(C)OC(=O)c2nc3nc(C)cc(C)n3n2)cc1 (stereo not given)	3	1	1	2	5	23
COc1ccc(N(CC(=O)Nc2cc(C)ccc2C)S(=O)(=O)c2ccccc2[N+](=O)[O-])c(OC)c1	1	-6	4	4	29*	1
O=C(NNS(=O)(=O)c1ccc(Br)cc1)c1ccccc1-n1cccc1	29*	3	8	-14	-1	8
N#Cc1cc(Cl)c(N2CCOCC2)cc1C#N	2	12	3	9	-2	0
COc1cccc2cc(C(=O)NC3CC4CCC3C4)oc12 (stereo not given)	1	2	6	8	1	2
Oc1ccc(-c2cn3c(n2)SCC3)cc1	2	16	7	2	1	4
O=C(CNSc1ccc([N+](=O)[O-])cc1[N+](=O)[O-])OCc1ccccc1	·	·	·	13	·	-2
O=C1OC[C@H]2CCCN2C(=O)[C@@H](CC(=O)N(CCO)Cc2ccccc2)C/C=C\C[C@@H]1Cc1ccc(F)cc1	31*	-7	3	1	6	9
SMILES	PAFAH1B2 FP inh	PAFAH2 FP inh	PAFAH1B3 FP inh	ASAP1 inh	pPAFAH inh	ARFGAP1 inhibitor
CN(C)C1CCN(Cc2cc(COCc3ccccc3)c3cccnc3c2O)C1 (stereo not given)	5	6	17	·	25*	·
O=Nc1c(O)[nH]c2ccc(F)cc12	7	0	21	11	8	-12
Cc1nn(-c2ccccc2)c(C)c1NC(=O)COC(=O)c1ccc(Cl)c(N)c1	3	27	8	1	28*	-12
O=C(O)C1C2C=CC3(CN(c4cccc(C(F)(F)F)c4)C(=O)C13)O2 (stereo not given)	25*	1	6	17	2	-7
CC(C)(C)OC(=O)N1CCC(NC(=O)c2nc[nH]c2C(=O)NCC(=O)OCc2ccccc2)CC1	-4	-3	0	-1	33*	1
Cc1cc(C)c(NC(=O)COC(=O)c2cccc3c2C(=O)c2ccccc2C3=O)c(C)c1	0	15	11	-17	11	-5
COc1ccc(-c2cc(NC(=O)Cc3c[nH]c4ccccc34)ccc2Nc2cccnc2)cc1F	·	·	·	14	·	15
CCOC(=O)C(C)N1C(=O)S/C(=C\c2ccc(-c3ccccc3C(=O)O)o2)C1=O (stereo not given)	-6	5	0	-1	28*	10
O=C(CCNC(=O)c1ccccc1Cl)Nc1ccc(S(=O)(=O)Nc2ncccn2)cc1	0	4	-2	0	-3	0
O=C(N/N=C/c1ccc[nH]1)c1cc2ccccc2cc1O	7	10	22	-8	25*	1
Cc1ccc(OCC(=O)Nc2cc(C(C)(C)C)on2)cc1C	1	5	8	3	-8	11
Cc1ccc(NC(=O)COC(=O)c2c(C)nn(-c3ccccc3)c2C)cc1	-1	19	1	10	2	-1
Cc1nnc(NC(=O)C23CC4CC(C)(CC(C)(C4)C2)C3)s1	26*	-1	1	2	0	2
Cc1nnc(SCc2ccc(Cl)cc2Cl)[nH]c1=O	27*	12	6	11	21	-9
Cc1ccc(CNC(=O)N[C@@H](Cc2ccccc2)C(=O)O)cc1	26*	0	2	-8	1	-3
N#Cc1c(Nc2ccccc2)sc(C(=O)c2ccc(F)cc2)c1N	30*	7	6	4	17	-7
CCOC(=O)C1=CCN(S(=O)(=O)c2ccc(Br)cc2)C1c1cccc(F)c1 (stereo not given)	·	·	·	8	·	-6
C[C@H](CO)N1C[C@H](C)[C@H](CN(C)C(=O)Nc2cccc3ccccc23)Oc2ncc(Br)cc2C1=O	·	·	·	2	·	1
CN(CCc1ccccn1)C(=S)NC(=O)c1ccco1	53*	1	5	4	4	-7
COc1ccc(C(=O)N/N=C(\C)CC(=O)Nc2ccc3ccccc3c2)c(OC)c1	-8	0	-8	11	-9	19
Cc1nn(-c2ccccc2)c(=O)c2ccccc12	2	13	9	-7	-2	4
